Bioassay records: PubChem, several laboratories
This is a sample that favours compounds with a hit; in the whole collection about 1.4% have one here.
KLK5 inh: human KLK5 protease inhibitors, primary screen, biochemical, 1536-well | Kallikrein-5 (Homo sapiens), Q9Y337 | recombinant hK5, fluorogenic AMC substrate cleavage | inhibition, % at 5 µM | hit rate 0.59% among 210,000 | AID 873, 2007;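 active = inhibition of 40% or more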
FXIIa inh 1536: human FXIIa protease inhibitors, primary screen, biochemical, 1536-well. Coagulation factor XII (Homo sapiens), P00748. inhibition, % at 5 µM. purified FXIIa, Boc-QGR-AMC fluorogenic substrate, 2 h. hit rate 0.3% among 220,000; in the data active = inhibition above about 40%
Target sequence (P00748 20-372 limits assumed): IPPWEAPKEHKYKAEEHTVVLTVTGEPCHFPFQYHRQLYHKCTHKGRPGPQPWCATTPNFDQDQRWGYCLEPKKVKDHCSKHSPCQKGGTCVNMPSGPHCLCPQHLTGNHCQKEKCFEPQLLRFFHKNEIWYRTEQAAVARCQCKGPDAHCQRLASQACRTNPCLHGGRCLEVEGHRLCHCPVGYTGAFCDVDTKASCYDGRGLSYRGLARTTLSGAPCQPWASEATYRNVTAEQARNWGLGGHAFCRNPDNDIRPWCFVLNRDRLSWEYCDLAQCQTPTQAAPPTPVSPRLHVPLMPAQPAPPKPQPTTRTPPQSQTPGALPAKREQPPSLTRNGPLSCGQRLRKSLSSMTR
Target sequence (P00748 373-615 limits assumed): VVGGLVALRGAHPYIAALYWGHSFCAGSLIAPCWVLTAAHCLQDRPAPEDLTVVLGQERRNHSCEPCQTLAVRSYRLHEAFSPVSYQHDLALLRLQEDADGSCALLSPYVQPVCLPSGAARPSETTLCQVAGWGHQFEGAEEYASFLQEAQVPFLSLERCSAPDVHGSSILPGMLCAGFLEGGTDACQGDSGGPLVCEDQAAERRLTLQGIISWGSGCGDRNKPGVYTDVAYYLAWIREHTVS
Thrombin inh: human alpha-thrombin inhibitors, primary screen, counter-screen for coagulation protease inhibitor project, biochemical, 1536-well, fluorogenic AMC substrate | hit rate 0.26% among 220,000 | inhibition, % at 5 µM | Boc-VPR-AMC fluorogenic substrate cleavage | AID 1046, 2008;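 active = inhibition at or above 40%; inactive = inhibition below 40%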
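Assay system: human alpha-thrombin enzyme. Reagent: Boc-VPR-AMC substrate, 15 µM final. Compound dosing: one concentration per compound, 5 µM, with 0.2% DMSO. Incubation: room-temperature reaction. Technique: AMC fluorescence, 355/460 nm. Measure: % inhibition relative to enzyme controls and enzyme-free blanks.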
Calpain2 inh: inhibitors of pig calpain II, primary screen, biochemical, fluorogenic peptide substrate, 1536-well | purified calpain II, 30 min | inhibition, % at 16 µM | hit rate 0.37% among 220,000;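 active = inhibition above about 50%, limit read from the data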
FXIa inh: human FXIa protease inhibitors, primary screen, biochemical, 1536-well | Coagulation factor XI (Homo sapiens), P03951 | purified FXIa, Boc-Glu-Ala-Arg-AMC fluorogenic substrate | inhibition, % at 5 µM | hit rate 0.14% among 220,000 | AID 798, 2007;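 active = inhibition of at least 40%; inactive = inhibition below 40%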;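 note: fluorescence of freed AMC excited at 355 nm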
Large screens that a line does not name were inactive.

CCc1c(C)nc(N)nc1N1N=C1SCC#N	FXIIa inh 1536 58.3
O=C1NC(=O)C(Cc2cccs2)C(=O)N1	KLK5 inh 78.2
CN1OCC2Cn3c(nc4ccccc43)C21 (centres undefined)	none
O=C(C1CC(c2ccc(Cl)c(Cl)c2)=NO1)N1CCC2(CC1)OCCO2 (centres undefined)	FXIIa inh 1536 47.9
CCC(=NCc1ccco1)c1c(O)n(-c2ccccc2C)c(=O)[nH]c1=O	none
CC(C(=O)c1c[nH]c2ccccc12)N1CCN(C(=O)c2ccco2)CC1 (centres undefined)	none
O=C(COC(=O)c1cccc(O)c1)Nc1ccc(Cl)cc1C(=O)c1ccccc1	Calpain2 inh 52.6
CN(C(=O)Oc1ccc(Cl)c2cccnc12)c1ccccc1	none
CC(=NCCO)c1c(O)n(C2CCCCC2)c(=O)[nH]c1=O	none
CCC(=O)c1c(O)n(C2CCCCCC2)c(=O)[nH]c1=O	KLK5 inh 46.3
O=P(C(c1c[nH]c2ccccc12)N1CCOCC1)(N1CCOCC1)N1CCOCC1 (centres undefined)	KLK5 inh 42.9
CCCCN1C(=O)NC(=O)C2(Cc3c(nc4ccccn4c3=O)N3CCc4ccccc4C32)C1=O (centres undefined)	Thrombin inh 44.8
COC(=O)CC1(CC(=O)OC)C(=O)NC(=O)NC1=O	none
Cc1ccc(C2C(S(C)(=O)=O)=C(O)C(=O)N2c2ccccc2)cc1 (centres undefined) (tested in a mixture with another compound)	KLK5 inh 44.2
OCC#CC[N+]1(CC#Cc2ccccc2)CCOCC1	KLK5 inh 77.7
O=C(C1CC(c2ccc(F)cc2)=NO1)N1CCC2(CC1)OCCO2 (centres undefined)	none
CN1C(=O)C(Cc2cccs2)C(=O)N(C)C1=O	none
CN(C(=O)Oc1cccc2cccnc12)c1ccccc1	FXIIa inh 1536 44.3
CCOP(=S)(OCC)SCC(=O)NC(C(=O)O)C(C)C (centres undefined)	none
